Drawing on ChEMBL document CHEMBL4513216, “Probing the Open Global Health Chemical Diversity Library for Multistage-Active Starting Points for Next-Generation Antimalarials” (ACS Infect Dis, 2020), this text covers cytotoxicity for 95 molecules.

A short description of this data set: Toxicity liver stage against HepG2, at 10uM. The class given is cell-based. Particulars: human, HepG2-A16-CD81EGFP cells; read-out: INHIBITION
Further details: test concentration 10 uM, cell line HepG2-A16-CD81EGFP. The gist of the method: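 Uninfected HepG2-A16-CD81EGFP cells, 3 × 10^3 per well, 1536-well, plated on prespotted compound at 10 μM final, parasite-free screening media added to match infected plates; puromycin 10 μM positive, DMSO 0.5% negative; run in parallel with 48 h PbLuc assay at 37 °C, 5% CO2; viability by CellTiter-Glo luminescence, normalized to controls.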
On to `CC(C)(C)c1cn(C[C@H]2CC3CCN2C[C@@H]3C(=O)NC2CC2)nn1` (stereo not given in full), for which the cytotoxicity at 10 µM amounted to 9.46%.
Turning to `CC(=O)N1N=C(c2ccccc2)OC1C(=O)N(C)CCc1ccccc1` (stereo not given), the cytotoxicity at 10 µM was 3.54%.
The value for `OC[C@@H]1[C@@H](c2ccccc2)CN2CCN(c3ccccn3)C[C@H]12` was -0.53%; that for `COc1ccc2nnc(CCCC(=O)Nc3nc4c(s3)CCC4)n2n1` was -5.01%; that for `O=C1CSC(C(F)(F)F)c2c(O)nn(C3CCCCC3)c2N1` (stereo not given) was -45.7%.
Regarding `COc1ccc(F)cc1S(=O)(=O)N1CCC(Oc2ccc(Cl)cn2)CC1`, the cytotoxicity at 10 µM came to 8.05%.
Next, `CN(CC1CC1)c1ccc2ccc(C(=O)NCCc3ccccc3)cn12`: -1.83%.
Turning to `CN(C)C(=O)N1CC2(CCN(S(=O)(=O)C3CC3)CC2)c2ccccc21`, the cytotoxicity at 10 µM was -110%.
The value for `COCCn1ccc2c(cnc3nc(SC)nn32)c1=O` was -17.4%; that for `Cc1nn(C)c2cnn(Cc3ccc(C(=O)NCC4CC4)o3)c12` was 6.06%; that for `O=C(NC1CCS(=O)(=O)C1)c1cc(Sc2ncccn2)ccn1` (stereo not given) was 12%.
The value for `Cc1ccccc1S(=O)(=O)N(C)[C@@H]1CC[C@@H](n2ccnc2C)[C@@H]1O` was -1.07%; that for `O=C(c1ccncc1)N1CCCC(C2=Nc3ccccc3S(=O)(=O)N2)C1` (stereo not given) was 4.26%.
The value for `O=C(NC1CCCN(c2ccccn2)C1)C1(c2ccccc2F)CC1` (stereo not given) was 7.79%; that for `COCC(=O)N1CCOC(c2cccc(-c3cncnc3)n2)C1` (stereo not given) was 0.109%.
On to `Cc1ccccc1-c1cncc(C2CCN(CCO)CC2)n1`, for which the cytotoxicity at 10 µM is -1.61%.
The value for `CC(=O)N1CCCCC1c1nc2c(c(NC3CCCC3)n1)CN(C)CC2` (stereo not given) was -13%.
Next, `CN(CCC(=O)N1CCCC(Cc2cccnc2)C1)Cc1cccnc1` (stereo not given): -9.41%.
In the case of `CC(=O)N1CCCCC1c1nc(N)ncc1-c1ccccc1` (stereo not given), the cytotoxicity at 10 µM is -0.233%.
`O=C(NCCCn1ccnc1)C1COCC(=O)N1Cc1ccccc1` (stereo not given): the cytotoxicity at 10 µM came to 12.3%.
The value for `Cc1ccc(C2CN(CCS(C)(=O)=O)CCO2)c(C)c1` (stereo not given) was 3.03%; that for `Clc1cc(Cl)cc(CN2CCC(NCc3cc[nH]n3)CC2)c1` was 11.1%.
Next, `COCCCOc1ccc(C(=O)N(C)Cc2cccc(O)c2)cn1`: -9.63%.
The value for `COc1cc(CNc2cc(-c3ccoc3C)nn2CCO)ccc1F` was -14.6%; that for `COc1ccc(CNC(Cn2cncn2)c2ccccc2)cc1C` (stereo not given) was -4.33%; that for `CC(=O)Nc1ccc(CNCc2ccc(CS(C)(=O)=O)cc2)cc1` was 4.67%.
In the case of `Cc1nnc(NC(=O)NC2CCCc3c2cnn3CCO)s1` (stereo not given), the cytotoxicity at 10 µM is 6.66%.
Next, `O=C(CCNS(=O)(=O)c1ccccc1F)NCc1ccoc1`: -16.5%; `Cc1ncc2c(n1)CN(Cc1nc(C)c(C)o1)CC2`: -4.32%.
Next, `O=C(c1ccc(-n2ccnc2)nn1)N1CCCCC1Cn1cccn1` (stereo not given): -4.49%; `COc1ccc(CN2CCN(CCn3ccnc3)CC2)cc1F`: -8.88%; `CC(C)Cn1cnnc1C1CCCN1C(=O)c1ccc(F)cc1F` (stereo not given): -2.01%.
For `CC(=O)N(C)c1nc(CN2CCN(c3nccs3)CC2)cs1`, the cytotoxicity at 10 µM was -12.5%.
For `O=C(Nc1cc(CSCCO)ccn1)c1ccc(Cl)o1`, the cytotoxicity at 10 µM was -7.76%.
Next, `CCS(=O)(=O)NC(CCSC)C(=O)Nc1ccc(F)cc1` (stereo not given): -6.6%; `CCc1ccc(NC(=O)c2ncc(C(N)=O)cc2Cl)cc1F`: -9.86%; `CCN(C(=O)C1Cc2cc(Cl)ccc2O1)C1CC1` (stereo not given): 10.1%.
For `CCCc1nc(C(C)(C)NC(=O)c2ccnn2C)no1`, the cytotoxicity at 10 µM was -10.5%.
The value for `Cn1nnc2cc(C(=O)N3CCCC3Cc3ccccc3)ccc21` (stereo not given) was -14.7%; that for `Cn1ccnc1CN1CCc2c(COCC3CC3)nn(C)c2C1` was 8.68%; that for `Cc1ccc2c(c1)C(N1CCOCC1)CC21CCNCC1` (stereo not given) was -116%.
Next, `CN1CCC(CO[C@H]2CN(C(=O)c3cccn3C)[C@@H]3COC[C@H]23)CC1`: -109%; `O=C(c1cscn1)N1CCc2ncc(Cn3cncn3)n2CC1`: -68.9%.
As to `O=C(c1ccnnc1)N1CCc2ncnc(C3CCOC3)c2CC1` (stereo not given), the cytotoxicity at 10 µM was -77.5%.
The value for `Cc1cccc(COC[C@]23COC[C@H]2CN(c2ncccn2)C3)n1` was -76.2%.
Next, `CC(=O)N1CCn2cc(CNC(=O)c3cccn3C)nc2C1`: 1.88%; `CN(Cc1ccccn1)C1COC2(CCN(Cc3cccnc3)CC2)C1` (stereo not given): -1.42%; `Cc1ccc(CN2CCCn3c(nc(Cn4cncn4)cc3=O)C2)s1`: -1.6%.
Next, `CN(C)CC(=O)Nc1ccc(C(=O)N(C)CCc2cn[nH]c2)cc1`: 2.2%; `Nc1cc(C(=O)N2CCC(Oc3cccc(C(F)(F)F)c3)CC2)ccn1`: -7.03%.
For the molecule `Cc1nn(C)cc1C(=O)N1CCCn2nc(CN3CC[C@H](F)C3)cc2C1`, the cytotoxicity at 10 µM was -7.88%.
The value for `CCn1ccnc1CN(C)Cc1nc(Cc2cccc(F)c2)no1` was -4.44%; that for `Cc1nc(CN2C[C@@H](NS(=O)(=O)N(C)C)[C@H](C(C)C)C2)cs1` was -6.04%; that for `c1cncc(OCCCNC2COc3ccccc3C2)c1` (stereo not given) was -7.84%.
As to `c1cc(CN2CCC(CCn3cccn3)CC2)cc(Cn2cccn2)c1`, the cytotoxicity at 10 µM was -1.58%.
`CN(CCN1CCCCC1=O)Cc1cc2cc3c(cc2[nH]c1=O)OCO3`: the cytotoxicity at 10 µM is -6.21%.
Next, `Cc1cc(C)nc(CCNc2nccc(CCC(F)(F)F)n2)n1`: -114%; `CC1CCC(NCCCN2CCOCC2)CC1` (stereo not given): -6.58%; `Cc1ccc(CN2CCOCS2(=O)=O)cc1F`: 9.52%.
Next, `CN1CCN(C(=O)c2cn3ccsc3n2)[C@H]2CS(=O)(=O)C[C@H]21`: -1.27%; `CC(C)(C)CN1CCC(c2nnc(Cn3ccnc3)n2C2CC2)CC1`: -5.02%; `Cc1nc(N)ncc1C(=O)N1CCCC(CCc2ccc(F)c(F)c2)C1` (stereo not given): -4.51%.
Next, `Cn1cc(CN(CC2(O)CNCCOC2)C2CCCCC2)cn1` (stereo not given): 3.09%.
In the case of `CC(Cn1ccnc1)NC1CCN(Cc2cccc(O)c2)CC1` (stereo not given), the cytotoxicity at 10 µM is -4.21%.
The value for `CC(C)n1cnnc1CN(C)C(=O)c1cnn2ccccc12` was 1.31%; that for `CCOC(=O)N1CCN(C(=O)c2ccc3ccn(C)c3c2)CC1` was -6.57%.
Next, `CN1CCN(C[C@@H]2CN(C(=O)c3ccccc3C#N)C[C@@H]2CO)CC1`: -24.7%; `CCN(CC)C(=O)c1c(Cl)cnn1CC`: -12.3%.
The value for `CS(=O)(=O)N1CCC(C(=O)NC(Cc2ccsc2)c2nccs2)CC1` (stereo not given) was 4.04%; that for `Cc1ccccc1-c1cncc(C2CCN(C)CC2)n1` was -6.13%.
With `Cc1cccc(CN2CCC(N(C)Cc3nnc(C4CC4)n3C)C2)c1` (stereo not given), the cytotoxicity at 10 µM was -6.04%.
The value for `Cc1cc(OCC(=O)NS(=O)(=O)c2cccnc2)ccc1Cl` was 0.544%; that for `COc1cc(Cl)ccc1C(=O)N1CCCC(c2cc(C)[nH]n2)C1` (stereo not given) was 72.5%.
The value for `Cc1oc(C(=O)O)cc1S(=O)(=O)Nc1cc(Cl)ccc1F` was -12%; that for `CCc1nc(CN2CCCN(C(=O)c3cnc[nH]3)CC2)cs1` was -9.39%.
The value for `Cc1cc(C)n(CC2CCCN2C(=O)c2cccc3[nH]ncc23)n1` (stereo not given) was -5.55%; that for `CN(C(=O)NCCCN1CCCC1)C1CCN(c2ccccc2)C1=O` (stereo not given) was 0.864%.
`Cc1ccc(CN(Cc2[nH]cnc2C)C2CC(C)(C)NC(C)(C)C2)o1`: the cytotoxicity at 10 µM is -3.3%.
Take `COc1ccc(CC(=O)N2CC[C@@H](OC)[C@@H]2Cc2cccnc2)cc1`: the cytotoxicity at 10 µM stood at 8.48%.
The value for `NC(=O)N1CC[C@H](O)[C@@H]1Cc1cccnc1` was 1.72%; that for `c1ccc(CN2C[C@@H]3OCCN(c4ncccn4)[C@@H]3C2)nc1` was 3.86%; that for `CCN(CC)Cc1cn2c(n1)CN(C(=O)c1cc(C)on1)CC2` was 6.17%.
For the molecule `Cc1cc(CN2CC[C@H]3[C@H]2CCN3CC(=O)N(C)C)oc1C`, the cytotoxicity at 10 µM was -5.6%.
The value for `c1cc(CN2CCO[C@H]3[C@H](OCCN4CCCC4)CC[C@@H]32)ccn1` was -1.95%.
Next, `O=C([C@@H]1CSCN1)N1CC2(CCNCC2)c2cc(Cl)ccc21`: 4.33%.
Next, `COCCN1CCC2(CCN(Cc3ccc(OC)cc3)CC2)C1=O`: 2.88%; `CN(Cc1ccco1)[C@@H]1CN(CC2CCOCC2)C[C@@H]2CCCO[C@@H]21`: -71.1%; `O=C1CO[C@@H]2CN(Cc3cccs3)C[C@H]2N1Cc1cccnc1`: -77.6%.
Turning to `CCCN1CCC[C@]2(CCC(=O)N2Cc2ccncc2)[C@H]1CC`, the cytotoxicity at 10 µM was -1.16%.
In the case of `Cn1ccnc1CN1CCCC2(CCN(CC3CCCO3)CC2)C1` (stereo not given), the cytotoxicity at 10 µM is -76.7%.
The value for `CCS(=O)(=O)N1CCN(Cc2cccnc2)c2nc(C)ccc2C1` was -70.3%.
The value for `Cn1cnc2c(-c3ccccc3)nc(C3CCNCC3)cc21` was -109%.
Next, `COCCCNC(=O)c1cc(-c2cnc(N3CCOCC3)nc2)cn1C`: -69.8%; `CCN(C)c1ncnc2c1CCN(Cc1ccncc1)CC2`: -10.7%; `Cc1cnn(CCC(=O)N2C[C@@H]3CC[C@H]2CN(CC(=O)N(C)C)C3)c1`: -10%.
